Results reported in ChEMBL document CHEMBL1255568, “Amino derivatives of indole as potent inhibitors of isoprenylcysteine carboxyl methyltransferase” (J Med Chem, 2010).

Columns and labels:
MDA-MB-231 = assay: Antiproliferative activity against human MDA-MB-231 cells after 72 hrs by colorimetric tetrazolium assay; format: functional, cell-based; conditions: MDA-MB-231, 72 h
Method in brief: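 MDA-MB-231 cells grown in DMEM with 10% FBS and penicillin/streptomycin at 37 °C, 5% CO2, used within passages 10-25. Seeded at 2400 cells/well in DMEM with 5% FBS for 24 h, then exposed to compound (final DMSO 0.5% v/v) for 72 h. MTS-type tetrazolium reagent added for 2 h at 37 °C, absorbance read at 490 nm, blank subtracted. Triplicate wells. IC50 from sigmoidal viability curve, mean of at least two determinations.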

[1] = target: Protein-S-isoprenylcysteine O-methyltransferase (Homo sapiens, UniProt O60725); assay: Inhibition of recombinant ICMT expressed in Sf9 cells using [3H] AdoMet after 20 mins by scintillation counting
Sequence of Protein-S-isoprenylcysteine O-methyltransferase (O60725 whole entry): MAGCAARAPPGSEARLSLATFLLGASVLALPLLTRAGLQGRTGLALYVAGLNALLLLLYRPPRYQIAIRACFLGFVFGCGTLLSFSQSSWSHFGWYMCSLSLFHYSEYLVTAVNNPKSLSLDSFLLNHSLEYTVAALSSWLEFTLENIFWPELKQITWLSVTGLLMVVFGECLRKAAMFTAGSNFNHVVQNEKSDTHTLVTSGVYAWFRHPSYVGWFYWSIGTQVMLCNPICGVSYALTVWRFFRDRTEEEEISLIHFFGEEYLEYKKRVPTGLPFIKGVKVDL
Method in brief: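 Sf9 membranes carrying recombinant Icmt (1.0 μg protein) in 100 mM Hepes pH 7.4, 5 mM MgCl2, 100 μM EDTA. Preincubated with compound (final DMSO 2% v/v) for 20 min at 37 °C. Reaction started with final 1 μM biotin-farnesyl-L-cysteine and 0.5 μM [3H]AdoMet, run 20 min at 37 °C, then stopped with Tween 20. Product captured overnight at 4 °C on streptavidin beads, washed, and counted by scintillation. Mean ± SD of 3 or more determinations.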

SMILES	IC50 (MDA-MB-231)	IC50 [1]
CCCCCCCCn1cc(CC(=O)N(CC)CC)c2cc(-c3cccc(C)c3)ccc21	27 µM	1.4 µM
CCCCCCCCn1cc(CN)c2cc(-c3cccc(C)c3)ccc21	2.9 µM	0.7 µM
CCCCCCCCn1cc(CNC(C)=O)c2cc(-c3cccc(C)c3)ccc21	30 µM	1.8 µM
CCCCCCCCn1cc(CN(CC)CC)c2cc(-c3cccc(C)c3)ccc21	3.6 µM	0.7 µM
CCCCCCCCn1cc(CC(N)=O)c2cc(-c3ccc(C)cc3)ccc21		1 µM
CCCCCCCCn1cc(CC(N)=O)c2cc(-c3ccccc3)ccc21	26 µM	1.8 µM
CCCCCCCCn1cc(CN2CCN(C)CC2)c2cc(-c3cccc(C)c3)ccc21	6.1 µM	0.9 µM
CCCCCCCCn1cc(CC(=O)N(C)C)c2cc(-c3cccc(C)c3)ccc21	31 µM	1.5 µM
CCCCCCCCn1cc(CC(N)=O)c2cc(-c3ccccc3C)ccc21	21.2 µM	1 µM
CCCCCCCCn1cc(CC(=O)N2CCN(C)CC2)c2cc(-c3cccc(C)c3)ccc21	19.7 µM	
CCCCCCCCn1cc(CN2CCOCC2)c2cc(-c3cccc(C)c3)ccc21	24.5 µM	2.7 µM
CCCCCCCCn1cc(CNS(C)(=O)=O)c2cc(-c3cccc(C)c3)ccc21	17.5 µM	1.2 µM
CCCCCCCCn1cc(CC(N)=O)c2cc(-c3cccc(OC)c3)ccc21	22.4 µM	1.9 µM
CCCCCCCCn1cc(CC(=O)N(CC)CC)c2cc(-c3cccc(OC)c3)ccc21	52 µM	0.8 µM
CCCCCCCCn1cc(CN2CCCC2)c2cc(-c3cccc(C)c3)ccc21	5.1 µM	0.5 µM
CC(C)=CCn1ccc2cc(-c3cccc(C)c3)ccc21	> 100 µM	
CCCCCCCCn1cc(CN(CC)CC)c2cc(-c3ccccc3C)ccc21	5.5 µM	0.6 µM
CCCCCCCCn1cc(CC(N)=O)c2ccccc21	50 µM	6.5 µM
CCCCCCCCn1cc(CC(=O)N2CCCCC2)c2cc(-c3cccc(C)c3)ccc21	28.9 µM	1.8 µM
CCCCCCCCn1cc(C(N)=O)c2cc(-c3cccc(C)c3)ccc21	> 100 µM	
CCCCCCCCn1cc(CN(C)C)c2cc(-c3cccc(C)c3)ccc21	6.8 µM	1.3 µM
CC(C)=CCn1cc(CN2CCCCC2)c2cc(-c3cccc(C)c3)ccc21	3.9 µM	2.1 µM
CCCCCCCCn1cc(CC(=O)OCC)c2cc(-c3cccc(C)c3)ccc21	> 100 µM	> 100 µM

SMILES	IC50 (MDA-MB-231)	IC50 [1]
CCCCCCCCn1cc(CN(CC)CC)c2cc(-c3ccc(C)cc3)ccc21	3.4 µM	0.6 µM
CC(C)=CCn1cc(CN2CCOCC2)c2cc(-c3cccc(C)c3)ccc21	34 µM	
CCN(CC)Cc1cn(CC=C(C)C)c2ccc(-c3cccc(C)c3)cc12	3.8 µM	2.4 µM
CCN(CC)Cc1cn(CC=C(C)C)c2ccc(F)cc12	32 µM	35 µM
CC(C)=CCC/C(C)=C/Cn1cc(CC(N)=O)c2cc(-c3cccc(C)c3)ccc21	10.6 µM	1 µM
CCCCCCCCn1cc(CN(C)C(C)C)c2cc(-c3cccc(C)c3)ccc21	5.3 µM	0.9 µM
CCCCCCCCn1cc(CC(N)=O)c2cc(F)ccc21	70 µM	
CCCCCCCCn1cc(CN(C(C)C)C(C)C)c2cc(-c3cccc(C)c3)ccc21	20.1 µM	1.7 µM
CC(C)=CCn1cc(CC(N)=O)c2cc(F)ccc21	> 100 µM	
Cc1cccc(-c2ccc3c(c2)c(CC(N)=O)cn3Cc2cccc(C(F)(F)F)c2)c1	17.2 µM	2.5 µM
CCN(CC)Cc1cn(CC=C(C)C)c2ccccc12	74 µM	67 µM
CCCCCCCCn1cc(CC(N)=O)c2cc(-c3cccc(OCC)c3)ccc21	18.7 µM	1.3 µM
CCCCCCCCn1cc(CC(=O)OC)c2cc(-c3cccc(C)c3)ccc21	> 100 µM	76 µM
CCCCCCCCn1cc(CN(CCC)CCC)c2cc(-c3cccc(C)c3)ccc21	13 µM	0.8 µM
CC(C)=CCn1cc(CC(N)=O)c2cc(-c3cccc(C)c3)ccc21	28.5 µM	7.7 µM
CCCCCCCCn1cc(CCC(N)=O)c2cc(-c3cccc(C)c3)ccc21	20.7 µM	
Cc1cccc(-c2ccc3[nH]cc(CC(N)=O)c3c2)c1	> 100 µM	33 µM
CCCCCCCCn1cc(CC(=O)N2CCCC2)c2cc(-c3cccc(C)c3)ccc21	15.6 µM	1.2 µM
CCCCCCCCn1cc(CC(=O)N(CC)CC)c2cc(-c3cccc(OCC)c3)ccc21	26.8 µM	1 µM
CCCCCCCCn1ccc2cc(-c3cccc(C)c3)ccc21	> 100 µM	> 100 µM
CCCCCCCCn1cc(CN2CCCCC2)c2cc(-c3cccc(C)c3)ccc21	4.9 µM	0.7 µM
CCCCCCCCn1cc(CN(CC)CC)c2cc(F)ccc21	7.2 µM	4.1 µM
